Assay results taken from ChEMBL document CHEMBL1136729, “Synthesis of 3'- and 5'-nitrooxy pyrimidine nucleoside nitrate esters: "nitric oxide donor" agents for evaluation as anticancer and antiviral agents” (J Med Chem, 2003).
In brackets after ≈: the same amount, converted by molar mass.

Legend:
[1] = tested on: KBALB-STK; assay: In vitro cell cytotoxicity against KBALB-STK cell lines expressed in HSV-1 TK; assay type: functional; conditions: Mus musculus
How it was run: (§1)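 MTT assay. KBALB, KBALB-STK, 143B and 143B-LTK cells were grown in DMEM with 10% FBS; EMT-6 cells in Waymouth medium with 12.5% FBS. Cells were seeded at 8 × 10² per well and grown 24 h. Compound in DMEM was added for 3 days at 37 °C in 5% CO2, followed by MTT for 4 h, DMSO solubilisation and blank-corrected A540. CC50 is the concentration cutting A540 to 50% of control, mean of n = 6.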

[2] = Compound was tested for in vitro nitric oxide release in the presence of 18 mM L-cysteine at 1 h; assay type: functional
How it was run: (§2)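 Compound (2 mM stock in 0.1 M phosphate buffer pH 7.4) was mixed 1:1 with freshly made 36 mM L-cysteine in the same buffer and incubated at 37 °C for 1 or 16 h without air. The mixture was exposed to air for 10 min, then Griess reagent was added. A540 was read after 10 min. Nitrite was calculated from a 0–60 μM sodium nitrite standard curve, n = 3.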

[3] = Compound was tested for in vitro nitric oxide release in the presence of 18 mM L-cysteine at 16h; assay type: functional; how it was run: as §2
[4] = species on record: Rattus norvegicus; assay: Compound was tested for in vitro nitric oxide release in the presence of rat serum at 1 h; assay type: functional
How it was run: (§3)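 Compound (1 × 10⁻² M stock) was mixed 1:9 with filtered rat serum. It was incubated at 37 °C for 1 or 16 h with 0.2 U/mL Aspergillus nitrate reductase, 50 mM HEPES, 5 μM FAD and 0.1 mM NADPH. Leftover NADPH was removed with lactate dehydrogenase plus pyruvate over 10 min. Griess reagent was added and A540 read after 10 min at 25 °C. % NO release came from a nitrite standard curve, n = 3.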

[5] = species on record: Rattus norvegicus; assay: Compound was tested for in vitro nitric oxide release in the presence of rat serum at 16 h; assay type: functional; how it was run: as §3
[6] = tested on: 143B; assay: In vitro cell cytotoxicity against 143B-LTK cell lines expressed in HSV-1 TK; assay type: functional; conditions: Homo sapiens; how it was run: as §1
[7] = tested on: Monkey; assay: (§4) Antiviral activity against Punta toro virus in vero cell cultures; assay type: functional, organism-based, Chlorocebus sabaeus; conditions: Cercopithecidae
[8] = tested on: Coxsackievirus B4; assay: Antiviral activity against coxsackie B4 virus; assay type: functional, organism-based; conditions: Enterovirus B
[9] = tested on: Human respirovirus 3; assay: Antiviral activity against parainfluenza-3 virus; assay type: functional, organism-based
[10] = tested on: Sindbis virus; assay: Antiviral activity against sindbus virus; assay type: functional, organism-based
[11] = tested on: Respiratory syncytial virus; assay: Antiviral activity against respiratory syncytial virus in Hela cell cultures; assay type: functional, organism-based; conditions: human respiratory syncytial virus
[12] = tested on: Mammalian orthoreovirus 1; assay: Antiviral activity against reovirus-1; assay type: functional, organism-based
[13] = tested on: Human alphaherpesvirus 1; assay: Inhibitory activity against HSV-1; assay type: functional, organism-based
[14] = tested on: Human alphaherpesvirus 2; assay: Inhibitory activity against HSV-2; assay type: functional, organism-based
[15] = tested on: Vaccinia virus; assay: Inhibitory activity against vaccinia virus; assay type: functional, organism-based; conditions: Orthopoxvirus vaccinia
[16] = tested on: 143B; assay: In vitro cell cytotoxicity against 143-B cell lines (Human osteosarcoma cell line); assay type: functional; how it was run: as §1
[17] = (§5) In vitro cell cytotoxicity against EMT-6 cell lines; assay type: functional; conditions: Mus musculus, EMT6; how it was run: as §1
[18] = tested on: KBALB cell line; assay: In vitro cell cytotoxicity against KBALB cell line (transformed fibroblast sarcoma cell line); assay type: functional; conditions: Mus musculus; how it was run: as §1
[19] = Compound was tested for in vitro nitric oxide release in the presence of 18 mM L-cysteine at 16 h; assay type: functional; how it was run: as §2
[20] = tested on: Punta Toro virus; assay: as §4; assay type: functional, organism-based
[21] = tested on: EMT6; assay: as §5; assay type: functional; conditions: Mus musculus; how it was run: as §1
[22] = tested on: Human alphaherpesvirus 1; assay: (§6) Inhibitory activity against herpes simplex virus […]; assay type: functional, organism-based
[23] = tested on: Human alphaherpesvirus 2; assay: as §6; assay type: functional, organism-based

Row | SMILES | CC50 [1] [µM] | NO release [2] [%] | NO release [4] [%] | NO release [5] [%] | CC50 [6] [µM] | CC50 [16] [µM] | CC50 [18] [µM] | NO release [19] [%] | other results
1 | Cc1cn([C@H]2C[C@H](O)[C@@H](CO[N+](=O)[O-])O2)c(=O)[nH]c1=O | 300 | 5 | 3.6 | 4.8 |  |  |  |  | NO release [3]: 59.8%
2 | O=c1ccn([C@H]2C[C@H](O[N+](=O)[O-])[C@@H](CO)O2)c(=O)[nH]1 |  | 4.9 | 7.7 | 9 | 850 |  |  |  | IC50 [7]: > 80 µg/mL; IC50 [8]: > 80 µg/mL; IC50 [9]: > 80 µg/mL; IC50 [10]: > 80 µg/mL; IC50 [11]: > 80 µg/mL; IC50 [12]: > 80 µg/mL
3 | O=c1[nH]c(=O)n([C@H]2C[C@H](O)[C@@H](CO)O2)cc1/C=C/I |  |  |  |  |  |  |  |  | IC50 [13]: 0.0051 µg/mL (≈ 0.0134 µM); IC50 [14]: 80 µg/mL (≈ 210 µM); IC50 [15]: 2.3 µg/mL (≈ 6.05 µM)
4 | O=c1[nH]c(=O)n([C@H]2C[C@H](O[N+](=O)[O-])[C@@H](CO)O2)cc1F | 3.5 | 0 | 4 | 6.6 | 74 | 2.4 | 8 | 3.8 | CC50 [17]: 6.2 µM; IC50 [8]: > 80 µg/mL; IC50 [9]: > 80 µg/mL; IC50 [20]: > 80 µg/mL; IC50 [10]: > 80 µg/mL; IC50 [11]: > 80 µg/mL; IC50 [12]: > 80 µg/mL
5 | Nc1nc(=O)n([C@H]2C[C@H](O[N+](=O)[O-])[C@@H](CO)O2)cc1I | 250 | 4 | 12.5 | 17.6 | 200 | 200 | 1000 | 47.2 | CC50 [21]: 340 µM
6 | O=c1[nH]c(=O)n([C@H]2C[C@H](O)[C@@H](CO[N+](=O)[O-])O2)cc1I | 250 | 3.7 | 3.9 | 4.7 | 21 | 340 | 340 | 36.4 | 
7 | O=[N+]([O-])O[C@H]1CO[C@H]2[C@@H]1OC[C@H]2O[N+](=O)[O-] [ISOSORBIDE DINITRATE] | 650 | 3.5 | 1.9 | 2.6 | 700 | 600 | 970 | 24 | 
8 | Cc1cn([C@H]2C[C@H](O)[C@@H](CO)O2)c(=O)[nH]c1=O [DOXRIBTIMINE] | 100 |  |  |  |  |  | 95 |  | CC50 [17]: 130 µM
9 | Cc1cn([C@H]2C[C@H](O[N+](=O)[O-])[C@@H](CO)O2)c(=O)[nH]c1=O | 7000 | 4.9 | 7.4 | 7.4 |  |  | 1000 | 53.6 | IC50 [8]: > 80 µg/mL; IC50 [9]: > 80 µg/mL; IC50 [20]: > 80 µg/mL; IC50 [10]: > 80 µg/mL; IC50 [11]: > 80 µg/mL; IC50 [12]: > 80 µg/mL
10 | O=c1ccn([C@H]2C[C@H](O)[C@@H](CO[N+](=O)[O-])O2)c(=O)[nH]1 |  | 5.4 | 2.9 | 4.4 |  |  | 1000 | 59.9 | 
11 | O=c1[nH]c(=O)n([C@H]2C[C@H](O)[C@@H](CO)O2)cc1F [FLOXURIDINE] |  |  |  |  | 100 | 90 |  |  | 
12 | O=c1[nH]c(=O)n([C@H]2C[C@H](O[N+](=O)[O-])[C@@H](CO)O2)cc1I | 260 | 3.9 | 12.3 | 13.2 | 410 | 580 | 240 | 37.6 | CC50 [21]: 23 µM; IC50 [22]: 48 µg/mL (≈ 120 µM); IC50 [23]: 48 µg/mL (≈ 120 µM); IC50 [7]: > 80 µg/mL; IC50 [8]: > 80 µg/mL; IC50 [9]: > 80 µg/mL; IC50 [15]: 48 µg/mL (≈ 120 µM); IC50 [10]: > 80 µg/mL; IC50 [11]: > 80 µg/mL; IC50 [12]: > 80 µg/mL
13 | Cc1cn([C@H]2C[C@H](O[N+](=O)[O-])[C@@H](CO)O2)c(=O)nc1N |  | 3.8 | 47.1 | 59.5 | 1000 |  |  | 50.3 | 
14 | Nc1ccn([C@H]2C[C@H](O[N+](=O)[O-])[C@@H](CO)O2)c(=O)n1 |  | 1.5 | 18.8 | 20.2 | 200 |  |  | 17.1 | 
15 | O=c1[nH]c(=O)n([C@H]2C[C@H](O)[C@@H](CO)O2)cc1I [IDOXURIDINE] | 10 |  |  |  | 7400 | 7000 | 97 |  | CC50 [17]: 380 µM
